Most compounds without a hit are left out; they make up all but 1.5% or so of the library.
NR2E3 ag-1 – agonists of human nuclear receptor NR2E3; 0.12% of 320,000 active; GST-NR2E3/biotin-RetCOR TR-FRET, 1536-well; AID 2300; inhibition of corepressor binding, % at 4.78 µM;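 active = percent inhibition above the cutoff of mean plus 3 SD of all tested compounds, set per screening campaign, cut at about 20% in these data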
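System: GST-tagged NR2E3 plus biotinylated RetCOR corepressor; Buffer or medium: pH 7.5 Tris-based buffer; Probe or stimulus: RetCOR corepressor, biotinylated, 7 nM; Doses: compound at 4.8 µM, single dose; Schedule: 5 h incubation at 4 °C; Technique: time-resolved FRET; Evaluation: percent inhibition of TR-FRET ratio; Replication: one well per compound, singlicate testing.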
GalR3 antag – blocks the human galanin receptor 3; O60755; 0.44% of 360,000 active; inhibition, % at 3 µM; AID 651719; HEK293 GalR3-CNG cAMP membrane potential fluorescence; galR3 body fused to GalR1 C-terminus;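 active = inhibition above the screen-wide average plus 3 SD, cut at about 13% in these data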;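 also: forskolin and galanin both at EC90 stimulate the cells; cAMP rise reported by CNG channel membrane potential dye signal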
Target sequence (O60755 1-299 limits assumed): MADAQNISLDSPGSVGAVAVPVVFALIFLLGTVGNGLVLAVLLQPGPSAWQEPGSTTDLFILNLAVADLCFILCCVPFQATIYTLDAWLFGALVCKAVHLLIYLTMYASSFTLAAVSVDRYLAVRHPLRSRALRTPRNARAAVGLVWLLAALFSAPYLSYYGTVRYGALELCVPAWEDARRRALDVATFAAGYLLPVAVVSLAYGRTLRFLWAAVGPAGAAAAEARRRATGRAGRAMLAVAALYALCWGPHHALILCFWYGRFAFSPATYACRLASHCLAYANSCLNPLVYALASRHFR
GASC-1 inh – blocks human GASC-1 demethylase activity; Q9H3R0; GST-JMJD2C(1-420) H3K9me3 demethylation, DELFIA europium; inhibition, % at 2.35 µM; 0.069% of 330,000 active; AID 2099;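 active = more than half of a compound's replicate wells show inhibition beyond 50%, single wells judged on their own value; inconclusive = some, but no more than half, of replicates pass 50% inhibition; inactive = no replicate passes 50% inhibition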;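 also: signal counts dimethyl H3K9 product captured on neutravidin plate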
Target sequence (Q9H3R0 1-420 limits assumed): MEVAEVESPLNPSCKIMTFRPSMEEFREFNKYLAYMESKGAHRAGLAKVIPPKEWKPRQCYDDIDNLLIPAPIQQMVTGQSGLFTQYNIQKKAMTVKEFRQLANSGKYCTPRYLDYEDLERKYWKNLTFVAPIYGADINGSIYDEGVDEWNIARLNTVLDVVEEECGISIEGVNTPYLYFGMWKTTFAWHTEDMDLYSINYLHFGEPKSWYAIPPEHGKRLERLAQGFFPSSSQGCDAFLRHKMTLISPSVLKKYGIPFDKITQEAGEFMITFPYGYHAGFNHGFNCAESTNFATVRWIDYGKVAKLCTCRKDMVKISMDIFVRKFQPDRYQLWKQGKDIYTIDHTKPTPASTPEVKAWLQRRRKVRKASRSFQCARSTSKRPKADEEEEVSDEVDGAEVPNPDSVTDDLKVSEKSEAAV
697 NFkB inh – inhibitors of the PMA/ionomycin-induced NF-kB reporter in 697 B cells; 697 B-cell NF-kB luciferase reporter, 16 h; inhibition, % at 4 µM; 0.33% of 330,000 active; AID 435022; in the data active = inhibition above about 35%
Jurkat NFkB inh – inhibitors of the PMA/ionomycin-induced NF-kB reporter in Jurkat cells; PMA/ionomycin-induced NF-kB luciferase reporter, luminescence; inhibition, % at 4 µM; 0.53% of 330,000 active; AID 435003; in the data active = inhibition above about 50%
NR2E3 ag-2 – agonists of human NR2E3 nuclear receptor | Q9Y5X4 | CHO-S Gal4-NCOR/VP16-NR2E3 two-hybrid, luciferase | inhibition of corepressor binding, % at 3.98 µM | 0.35% of 360,000 active | AID 602229;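 active = inhibition above the mean of all tested compounds plus 3 SD, cut at about 70% in these data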;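 also: higher means lower luciferase signal from less NR2E3 corepressor binding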
GalR3 antag conf – GalR3 (human) antagonism, confirmation; shares compounds with GalR3 antag; HEK293 GalR3 CNG cAMP biosensor, membrane potential fluorescence; galR3 fused to GalR1 carboxy tail; challenged with forskolin and galanin at EC90; inhibition, % at 3 µM; 59% of 1,600 active; AID 652245;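 active = inhibition above the primary screen's cutoff, the mean inhibition of all screened compounds plus 3 SD, cut at about 13% in these data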
CNG parental – counter-screen for GalR3 antagonists: nonspecific agonists in parental HEK-CNG cells. shares compounds with GalR3 antag. HEK293-CNG parental cells, cAMP membrane potential fluorescence; normalised: DMSO wells 0%, forskolin wells 100%. activation, % at 3 µM. 10% of 1,600 active; in the data active = activation above about 1.3%
Each line names hits and unclear results; the compound was inactive in the other large screens (follow-up assays come after a bar, where shown).

O=C(Nc1nc(-c2ccc3c(c2)OCCO3)cs1)c1ccc(S(=O)(=O)N2CCCCC2)cc1	GalR3 antag 20, GASC-1 inh inconclusive | GalR3 antag conf 15 | CNG parental inactive
C#CCN1C[C@@]2(O)CC[C@@H](O)[C@@H](OC)[C@@H]2[C@@]1(C)[C@H](O)CC=C(C)C	none (no result: NR2E3 ag-1, GASC-1 inh, 697 NFkB inh, Jurkat NFkB inh, NR2E3 ag-2)
COc1ccc(-c2nn(-c3ccccc3)cc2/C=N/N=C(N)N)cc1OC	none
O=C1C=C(c2c(O)ccc3ccccc23)c2ccccc2C1=O	GalR3 antag 23 (no result: NR2E3 ag-1, GASC-1 inh, 697 NFkB inh, Jurkat NFkB inh) | GalR3 antag conf 82 | CNG parental inactive
Cc1c(C(=O)N2CCc3ccccc32)cnn1C	none (no result: GalR3 antag) | GalR3 antag conf inactive | CNG parental inactive
O=C(COc1ccc2c(c1)CCC2)NCc1ccc(Cl)cc1	none
COc1ccc(NC(=O)c2ccc(COc3ccccc3OC)o2)cc1OC	none
COc1cccc(-c2noc(-c3ccc(Br)o3)n2)c1	none (no result: GASC-1 inh)
O=C(CSc1nc(C2CCCCC2)n(-c2ccccc2)n1)NCC(F)(F)F	none
COC(=O)N[C@H]1CC=C[C@@H]1Cc1cccc(Oc2ccccc2)c1	none (no result: NR2E3 ag-1, GASC-1 inh, 697 NFkB inh, Jurkat NFkB inh, NR2E3 ag-2)
O=C(CNC(=O)c1ccc(F)cc1)Nc1ccccc1C(F)(F)F	GalR3 antag 14 | GalR3 antag conf inactive | CNG parental inactive
COc1ccc2[nH]c(=O)c(CN(CC3CCCO3)C(=S)Nc3ccccc3)cc2c1 (configuration not stated)	none
C=CCn1c(COc2ccc(Cl)cc2)nnc1SCC(=O)c1c(N)n(C)c(=O)n(C)c1=O	GalR3 antag 16 | GalR3 antag conf inactive | CNG parental inactive
Cc1ccc(/C=N/n2nnnc2N)cc1	none
Cc1ccc(CNC(=O)[C@H]2O[C@@H](n3cnc4c(N)ncnc43)[C@H](O)[C@@H]2O)o1	GalR3 antag 81 (no result: NR2E3 ag-1, GASC-1 inh, 697 NFkB inh, Jurkat NFkB inh) | GalR3 antag conf 78 | CNG parental inactive
CCOC(=O)C(=Cc1ccc(OCc2ccc([N+](=O)[O-])cc2)c(OC)c1)C(=O)OCC	none (no result: GalR3 antag) | GalR3 antag conf inactive | CNG parental inactive
O=C(NC(Cc1ccccc1)C(=O)O)/C(=C\c1ccc(F)cc1)NC(=O)c1ccco1 (configuration not stated)	none
Nc1ncnc2c1ncn2[C@@H]1O[C@H](C(=O)NS(=O)(=O)c2ccccc2[N+](=O)[O-])[C@@H](O)[C@H]1O	GalR3 antag 39 (no result: NR2E3 ag-1, GASC-1 inh, 697 NFkB inh, Jurkat NFkB inh) | GalR3 antag conf 27 | CNG parental inactive
O=c1cc(-c2ccccc2)[nH]c2ccc(F)cc12	GalR3 antag 20 (no result: 697 NFkB inh, Jurkat NFkB inh) | GalR3 antag conf inactive | CNG parental inactive
COc1ccc(-c2csc(C(C)(O)c3ccccc3)n2)cc1OC (configuration not stated)	none (no result: NR2E3 ag-1, GASC-1 inh, 697 NFkB inh, Jurkat NFkB inh)
OC(c1ccc2c(c1)OCO2)c1ncc(-c2cccc(C(F)(F)F)c2)[nH]1 (configuration not stated)	none (no result: NR2E3 ag-1, GASC-1 inh, 697 NFkB inh, Jurkat NFkB inh)
COc1ccc(/C=N/NC(=O)C(Cc2c[nH]c3ccccc23)NC(=O)OCC(C)C)cc1[N+](=O)[O-] (configuration not stated)	GalR3 antag 15 | GalR3 antag conf 26 | CNG parental inactive
Cc1cc(C(=O)COc2cccnc2[N+](=O)[O-])c(C)n1Cc1ccco1	none
CCc1ccc2nc3sc(C(=O)O)cc3cc2c1	none
CC(=O)c1ccc(NC(=O)Nc2ccc(Br)cc2C)cc1	GalR3 antag 13 | GalR3 antag conf inactive | CNG parental inactive
CC(Oc1ccc(Cl)cc1Cl)c1ccnc2nc(N3CCOCC3)nn12 (configuration not stated)	none (no result: GalR3 antag) | GalR3 antag conf inactive | CNG parental inactive
Cc1ccc(NC(=O)CCc2nc3ccccc3c(=O)[nH]2)cc1S(=O)(=O)N1CCOCC1	none
COc1ccc(C(=O)NCCC(=O)N2CCC3(CC2)NCCc2[nH]cnc23)cc1	none
Nc1ncnc2c1ncn2[C@@H]1O[C@H](C(=O)N[C@H]2c3ccccc3C[C@H]2O)[C@@H](O)[C@H]1O	GalR3 antag 20 (no result: NR2E3 ag-1, GASC-1 inh, 697 NFkB inh, Jurkat NFkB inh) | GalR3 antag conf 31 | CNG parental 1.3
CCCc1cc(=O)[nH]c(SCC(=O)c2c(C)[nH]c3ccccc23)n1	GalR3 antag 17 | GalR3 antag conf inactive | CNG parental 1.7
CCn1c2ccccc2c2nnc(SCC(=O)Nc3c(C)n(C)n(-c4ccccc4)c3=O)nc21	none
O=C1c2cc([N+](=O)[O-])cc3cc([N+](=O)[O-])cc(c23)C(=O)N1c1ccccn1	none (no result: GalR3 antag, 697 NFkB inh, Jurkat NFkB inh) | GalR3 antag conf inactive | CNG parental inactive
Cc1cc(Br)ccc1OCC(=O)NNC(=O)c1ccc(NC(=O)C2CC2)cc1	GalR3 antag 50 (no result: GASC-1 inh) | GalR3 antag conf 36 | CNG parental inactive
Cc1cc2ccccn2c1C(=O)Nc1cccc(Cl)c1	GalR3 antag 13 | GalR3 antag conf inactive | CNG parental inactive
OC(COc1ccc(Br)cc1)CN1CCN(c2ccccc2)CC1 (configuration not stated)	none
Nc1ncnc2c1ncn2[C@@H]1O[C@H](CNCc2ccc(-c3cc(C(F)(F)F)ccc3Cl)o2)[C@@H](O)[C@H]1O	GalR3 antag 42 (no result: NR2E3 ag-1, GASC-1 inh, Jurkat NFkB inh) | GalR3 antag conf 54 | CNG parental inactive
Cc1cc(Br)ccc1OCC(=O)NNC(=O)C(=O)Nc1ccccc1	none
CCCc1cc(=O)[nH]c(SCC(=O)c2c[nH]c3ccccc23)n1	none
CCn1cnc2cc(NCc3ccc(OC)cc3)ccc21	none
CC(C)CN(C(=O)CN1CCN(S(=O)(=O)c2ccc3ccccc3c2)CC1)c1c(N)n(CC(C)C)c(=O)[nH]c1=O	GalR3 antag 18 | GalR3 antag conf inactive | CNG parental inactive
CCCCCCCCCC(=O)N/N=C(\C)c1cccnc1	GalR3 antag 14 | GalR3 antag conf inactive | CNG parental inactive
O=C(CNC(=O)c1cccc(F)c1)N/N=C/c1cc(Br)ccc1OC(=O)/C=C/c1ccco1	none (no result: NR2E3 ag-1, 697 NFkB inh, Jurkat NFkB inh)
C/C(O)=c1/c(=O)nc2cccc3c2=c1c1ccccc1c3=O	GalR3 antag 19 (no result: NR2E3 ag-1) | GalR3 antag conf 14 | CNG parental inactive
Cc1nc(S(=O)(=O)Cc2ccccc2Cl)nc2c1CCC2	GalR3 antag 27 | GalR3 antag conf inactive | CNG parental inactive
Cc1[nH]c2ccc(C(=O)NCCCN3CCN(C)CC3)cc2c1C	GalR3 antag 15 | GalR3 antag conf inactive | CNG parental inactive

Assay outcomes as filed in PubChem.
